Measured values published in ChEMBL document CHEMBL1121970, “Potential radiosensitizing agents. 5. 2-Substituted benzimidazole derivatives” (1982).

What was measured:
CHO [1] = assay: Radiosensitizing activity against chinese hamster cells was determined in the presence of the sensitizer under nitrogen at a concentration of 1.0 mM; assay type: functional, Cricetulus griseus
Summary of the method: (§1)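 V-79 Chinese hamster monolayers (exponentially growing, MEM with 15% fetal calf serum), about 200 cells per dish. Made hypoxic by purging sealed containers with 95% N2/5% CO2 for 1 h. Drug at maximum nontoxic concentration (1 mM or less) for 2 h at 37 °C. Cobalt-60 irradiation, 1400 rad, at room temperature. Medium replaced, colonies counted after 6 days; % survival.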

V79 = assay: Inhibitory activity against hypoxic Chinese hamster cells(V-79) in culture by colony formation assay; assay type: functional; details: Cricetulus griseus, read-out: ED50 (the source's name)
[2] = Sensitizer enhancement ratio was determined by dividing the Do value obtained from the control radiation survival curve by the Do value obtained from the radiation survival curve; assay type: functional
CHO [3] = assay: Radiosensitizing activity against chinese hamster cells was determined in the presence of the sensitizer under nitrogen at a concentration of 0.010 mM; assay type: functional, Cricetulus griseus; summary of the method: as §1
[4] = Sensitizer enhancement ratio(SER) was determined; assay type: functional

SMILES | Survivals (CHO [1]) [%] | EC50 (V79) [mM] | SER [2] | Survivals (CHO [3]) [%] | SER [4]
COCC(O)Cn1c(C(F)(F)F)nc2ccc([N+](=O)[O-])cc21 (stereo unspecified) | 17.6 | 3 | 1.2 |  | 
COCC(O)Cn1c(C(F)(F)F)nc2cc([N+](=O)[O-])ccc21 (stereo unspecified) | 13.8 | > 5 | 1.4 |  | 
COCC(O)Cn1c(C(N)=O)nc2ccccc21 (stereo unspecified) | 21 | > 5 | 1.1 |  | 
COCC(O)Cn1c([N+](=O)[O-])nc2ccccc21 (stereo unspecified) | 9.4 | 4.8 | 2 |  | 
COCC(O)Cn1c(C#N)nc2ccccc21 (stereo unspecified) | 23 | 1.2 | 1 |  | 
COCC(O)Cn1c(C(C)=O)nc2cc([N+](=O)[O-])ccc21 (stereo unspecified) | 11.3 | > 5 | 1.2 |  | 
COCC(O)Cn1c(C(C)=O)nc2ccccc21 (stereo unspecified) | 23 | > 5 | 1 |  | 
COCC(O)Cn1c(C(F)(F)F)nc2ccccc21 (stereo unspecified) | 22 | > 5 | 1.1 |  | 
CCOC(=O)Cn1c([N+](=O)[O-])nc2ccc([N+](=O)[O-])cc21 |  | 0.006 |  | 22.9 | 1
CCOC(=O)Cn1c([N+](=O)[O-])nc2ccccc21 | 2.7 | 0.3 | 2.3 |  | 
CCOC(=O)Cn1c([N+](=O)[O-])nc2cc([N+](=O)[O-])ccc21 | 26.7 | 0.016 |  |  | 1
COCC(O)Cn1c(S(C)(=O)=O)nc2ccccc21 (stereo unspecified) | 25.8 | 3.2 | 1 |  | 
